The source made the active and inactive calls.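 The calls were made as follows, unless noted: active = viability at or below 10% of carrier control in both of two separate runs; inconclusive = viability at or below 10% in only one of the two runs; inactive = the rest.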
How the values were obtained:
[1] = reducers of endogenous Her2 protein level, primary screen, SKBR3 breast tumor cells, AlphaScreen, ATP viability (AID 461;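 active = Her2 level under about 52% in both replicate screens, with viability over 70% of control, limit read from the data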;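 as to Her2 level: lower value means less Her2 protein in the cells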;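 as to viability: percent of carrier control wells set as 100% viability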); conditions: 18-24 h, measured here: SKBR3 viability, ATP luminescence, at 10 µM
[2] = molecular target: Receptor tyrosine-protein kinase erbB-2 (Homo sapiens) (UniProt P04626); assay: as above; conditions: 18-24 h, at 10 µM, stronger effect = lower value
Chain of Receptor tyrosine-protein kinase erbB-2 (Homo sapiens) (P04626 whole entry, looked up): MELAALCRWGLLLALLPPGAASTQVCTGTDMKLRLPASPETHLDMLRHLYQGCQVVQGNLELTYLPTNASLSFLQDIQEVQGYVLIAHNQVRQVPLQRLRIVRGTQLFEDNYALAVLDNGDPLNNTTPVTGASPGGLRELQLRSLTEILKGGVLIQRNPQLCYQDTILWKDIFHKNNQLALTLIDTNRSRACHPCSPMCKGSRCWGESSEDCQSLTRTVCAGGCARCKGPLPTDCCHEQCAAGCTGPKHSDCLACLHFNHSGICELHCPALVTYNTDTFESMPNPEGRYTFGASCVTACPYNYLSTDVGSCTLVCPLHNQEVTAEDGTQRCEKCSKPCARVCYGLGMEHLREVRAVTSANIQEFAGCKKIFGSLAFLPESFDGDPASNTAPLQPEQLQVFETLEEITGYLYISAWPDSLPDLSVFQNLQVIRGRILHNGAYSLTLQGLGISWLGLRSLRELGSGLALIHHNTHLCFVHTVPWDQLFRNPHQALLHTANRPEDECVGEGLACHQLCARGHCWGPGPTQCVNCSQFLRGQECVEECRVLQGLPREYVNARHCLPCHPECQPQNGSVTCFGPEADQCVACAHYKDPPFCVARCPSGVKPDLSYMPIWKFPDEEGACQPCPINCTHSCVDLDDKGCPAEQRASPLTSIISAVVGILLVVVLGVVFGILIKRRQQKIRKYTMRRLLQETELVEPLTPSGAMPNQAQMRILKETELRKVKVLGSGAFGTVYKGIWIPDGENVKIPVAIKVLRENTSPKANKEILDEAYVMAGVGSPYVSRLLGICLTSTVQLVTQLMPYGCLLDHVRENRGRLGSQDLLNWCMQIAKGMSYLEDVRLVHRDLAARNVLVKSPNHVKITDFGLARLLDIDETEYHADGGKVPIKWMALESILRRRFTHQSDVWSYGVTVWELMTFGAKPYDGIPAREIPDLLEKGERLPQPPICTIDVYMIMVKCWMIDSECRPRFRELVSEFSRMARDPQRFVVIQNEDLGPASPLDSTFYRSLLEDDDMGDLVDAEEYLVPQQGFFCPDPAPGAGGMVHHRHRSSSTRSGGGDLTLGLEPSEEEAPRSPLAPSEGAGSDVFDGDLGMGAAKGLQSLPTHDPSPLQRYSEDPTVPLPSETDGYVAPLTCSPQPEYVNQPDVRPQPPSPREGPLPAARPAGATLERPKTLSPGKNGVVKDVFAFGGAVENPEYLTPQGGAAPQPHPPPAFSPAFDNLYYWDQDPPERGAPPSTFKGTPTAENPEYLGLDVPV

[3] = SK-BR-3 cell growth inhibitors, pilot screen, 24 h, human (AID 572); conditions: SK-BR-3 viability, CellTiter-Glo luminescence, at 10 µM, stronger effect = lower value;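 also: compound exposure lasted between 18 and 24 h rather than exactly 24 h; 100% = carrier-treated control wells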
[4] = HUVEC growth inhibition – cell-based, human, primary screen (AID 575;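 active = viability at or below 30% in both replicate assays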;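 also: 100% = median of untreated cell wells with 0.1% DMSO on each plate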); conditions: HUVEC proliferation, CellTiter-Glo luminescence, 72 h; at 10 µM; stronger effect = lower value
Summary of the method: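 Test system: HUVEC primary cells. Quantity: 1250 endothelial cells in each well. Dosing: single-point 10 µM, DMSO 0.1% final. Incubation: 72 h treatment at 37 °C. Measured by: CTG luminescence. Control set: DMSO cell controls and MePR drug controls. Plate: collagen-coated 384-well format.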

[5] = growth inhibitors of H69AR lung tumor, primary screen, human, duplicate replicates (AID 580;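 active = viability at or under a set limit in both replicates, limit being median viability minus 3 SD, cut at about 48% in these data, passing the limit was not always enough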;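 also: 100% = mean luminescence of untreated wells and 0% = no signal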); conditions: H69AR lung tumor cells viability, ATP luminescence, 72 h; at 10 µM; stronger effect = lower value
[6] = reversal of MRP1-mediated doxorubicin resistance, pilot screen, H69AR cells, doxorubicin co-treatment (AID 601;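 active = viability loss from added drug above about 55%, and viability with drug at most 40%, in both replicates, limit read from the data, passing the limit was not always enough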); conditions: CellTiter-Glo, 72 h, at 10 µM; for differential viability (reversal): stronger effect = higher value
[7] = 384-well plate pilot, post-Golgi transport modulator project, inhibition of yeast transport mutant growth (AID 636; in the data active = inhibition above about 31%); conditions: absorbance 615 nm, about 18 h, stronger effect = higher value
[8] = growth suppression of yeast trafficking mutant, preliminary HTS, modulators of trafficking downstream of Golgi apparatus project, 1536-format plate, OD 615 nm (AID 637; in the data active = inhibition above about 30%); conditions: yeast transport mutant growth, absorbance 615 nm, 18 h; stronger effect = higher value
[9] = H69AR cells + 2 uM doxorubicin, measured here: viability with 2 uM doxorubicin, stronger effect = lower value
[10] = H69AR cells, compound alone cytotoxicity

Structure (SMILES)	viability [1]	Her2 level [2]	viability [3]	viability [4]	viability [5]	differential viability (reversal) ([6]; H69AR cells + 2 uM doxorubicin)	viability [6, 9]	viability [6, 10]	inhibition [7]	inhibition [8]
CCOC(=O)[C@H](CCc1ccccc1)N[C@@H](C)C(=O)N1CCC[C@H]1C(=O)O	116%	100% (inactive)	116% (inactive)	103% (inactive)	88.6% (inactive)	-8.79% (inactive)	97.4%	88.6%	–	–
Cc1ncc([N+](=O)[O-])n1CCO	99.5%	108% (inactive)	99.5% (inactive)	103% (inactive)	105% (inactive)	8.66% (inactive)	96.7%	105%	–	–
Cc1cccc(C)c1NC(=O)C1CCCCN1C (stereo not drawn)	108%	101% (inactive)	108% (inactive)	104% (inactive)	99.7% (inactive)	12% (inactive)	87.7%	99.7%	–	–
CCCCCCCC(=O)OCC(=O)[C@@]1(O)CC[C@H]2[C@@H]3CCC4=CC(=O)CC[C@]4(C)[C@H]3[C@@H](O)C[C@@]21C	120%	102% (inactive)	120% (inactive)	97.6% (inactive)	102% (inactive)	-5.05% (inactive)	107%	102%	–	–
CC(=O)OCC(=O)[C@@]1(O)CC[C@H]2[C@@H]3CCC4=CC(=O)C=C[C@]4(C)[C@@]3(Cl)[C@@H](Cl)C[C@@]21C	114%	116% (inactive)	114% (inactive)	98.5% (inactive)	97.4% (inactive)	-13% (inactive)	110%	97.4%	–	–
C[C@@H]1C[C@H]2[C@@H]3C[C@H](F)C4=CC(=O)C=C[C@]4(C)[C@@]3(F)[C@@H](O)C[C@]2(C)[C@@]1(O)C(=O)CO	74%	118% (inactive)	74% (inactive)	113% (inactive)	92.7% (inactive)	-3.78% (inactive)	96.5%	92.7%	–	–
CC[N+](C)(C)c1cccc(O)c1	97.5%	94.5% (inactive)	97.5% (inactive)	81.1% (inactive)	95% (inactive)	9.69% (inactive)	85.3%	95%	–	–
NC(Cc1ccc(Oc2ccc(O)cc2)cc1)C(=O)O (stereo not drawn)	92.5%	97% (inactive)	92.5% (inactive)	107% (inactive)	80.8% (inactive)	7.61% (inactive)	73.1%	80.8%	–	–
CCC(C)(C(=O)NC1CCCCC1)N(Cc1ccco1)C(=O)c1ccc2c(c1)OCO2 (stereo not drawn)	92.5%	89% (inactive)	92.5% (inactive)	82.3% (inactive)	83.4% (inactive)	3.06% (inactive)	80.3%	83.4%	-1.82% (inactive)	-7.05% (inactive)
CC(NC(=O)COc1ccc(Br)cc1)C(=O)O (stereo not drawn)	108%	114% (inactive)	108% (inactive)	104% (inactive)	91.8% (inactive)	4.2% (inactive)	87.6%	91.8%	-3.64% (inactive)	-2.33% (inactive)
Cc1noc(C)c1C(=O)Nc1ccc(Cl)cc1C(F)(F)F	91%	86.5% (inactive)	91% (inactive)	84.7% (inactive)	93.1% (inactive)	-0.845% (inactive)	94%	93.1%	-6.13% (inactive)	3.11% (inactive)
O=C(CN(Cc1ccco1)C(=O)CNS(=O)(=O)c1ccc(F)cc1)NCCc1ccccc1	78%	91.5% (inactive)	78% (inactive)	85.8% (inactive)	91.9% (inactive)	0.9% (inactive)	91%	91.9%	-6.35% (inactive)	-2.79% (inactive)
CCC1(c2ccccc2)C(=O)NCNC1=O	96.5%	102% (inactive)	96.5% (inactive)	116% (inactive)	102% (inactive)	16.5% (inactive)	85.7%	102%	–	–
CCCn1c(=O)[nH]c(=O)c2[nH]cnc21	104%	92% (inactive)	104% (inactive)	98.1% (inactive)	100% (inactive)	3.64% (inactive)	96.7%	100%	–	–
CCOC(=O)CSc1nc2sc(C)c(C)c2c(=O)n1C	104%	69% (inactive)	104% (inactive)	85.4% (inactive)	94.2% (inactive)	9.32% (inactive)	84.8%	94.2%	-2.34% (inactive)	-0.17% (inactive)
O=C(NCc1ccco1)C(c1ccco1)N(C(=O)Cn1nnc2ccccc21)c1ccc2c(c1)CCC2 (stereo not drawn)	95.5%	92.5% (inactive)	95.5% (inactive)	89.7% (inactive)	99.8% (inactive)	8.6% (inactive)	91.2%	99.8%	-2.8% (inactive)	-5.97% (inactive)
CCS(=O)(=O)CCn1c([N+](=O)[O-])cnc1C	89.5%	122% (inactive)	89.5% (inactive)	105% (inactive)	100% (inactive)	9.26% (inactive)	90.9%	100%	–	–
